Bioassay records (PubChem BioAssay)
A selection: hits, their analogues and other compounds. The true share with any hit is near 1.6%.
UBC9 SUMO inh = inhibitors of in vitro SUMOylation cascade, primary screen, biochemical, HTRF, uHTS. SUMO-conjugating enzyme UBC9 (Homo sapiens), P63279. HTRF SUMOylation assay, SAE1/SAE2 + UBC9. inhibition, % at 35 µM. 0.36% of 290,000 active; in the data active = inhibition above about 50%, passing the limit was not always enough; inconclusive = no clear call, values can overlap the other calls
p97 inhibitor = inhibitors of human p97 ATPase, primary screen, biochemical; Transitional endoplasmic reticulum ATPase (Homo sapiens), P55072; recombinant p97 ATPase, Kinase-Glo ATP luminescence, 3 h; inhibition, % at 8 µM; 0.42% of 220,000 active; in the data active = inhibition above about 15%;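 note: 0% = DMSO vehicle and 100% = wells lacking enzyme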
p47phox inh = p47phox/p22phox peptide binding inhibitors, primary screen, biochemical, uHTS, NADPH oxidase regulatory subunit. 0.53% of 220,000 active. fluorescence polarization, 2 h. inhibition, % at 24.7 µM. AID 1274, 2008;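 note: 0% = p47phox with labelled peptide and 100% = labelled peptide alone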
14-3-3 Bad PPI = inhibitors of 14-3-3 zeta/Bad binding, primary screen, biochemical, TR-FRET, bovine 14-3-3 zeta. 14-3-3 protein zeta/delta (Bos taurus), P63103. TR-FRET 14-3-3zeta/Dy647-pBad peptide displacement, 1 h. inhibition, % at 21.7 µM. 0.71% of 220,000 active. AID 781, 2007;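 active = inhibition above about 70%, limit read from the data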;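 note: 0% = full 14-3-3 plus peptide FRET controls and 100% = background without 14-3-3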
eIF4E-4G inh = eIF4E–eIF4G protein interaction inhibitors, primary screen, biochemical, uHTS, TR-FRET, eIF4GI fragment. Eukaryotic translation initiation factor 4E (Mus musculus) + Eukaryotic translation …. TR-FRET eIF4E-eIF4GI(517-606) binding, 2 h. inhibition, % at 21.7 µM. 0.37% of 220,000 active. AID 782, 2007;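 note: 0% = full FRET control wells and 100% = background wells lacking eIF4GI fragment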
Target sequence (P63073 whole entry, looked up, the tested form may be a part): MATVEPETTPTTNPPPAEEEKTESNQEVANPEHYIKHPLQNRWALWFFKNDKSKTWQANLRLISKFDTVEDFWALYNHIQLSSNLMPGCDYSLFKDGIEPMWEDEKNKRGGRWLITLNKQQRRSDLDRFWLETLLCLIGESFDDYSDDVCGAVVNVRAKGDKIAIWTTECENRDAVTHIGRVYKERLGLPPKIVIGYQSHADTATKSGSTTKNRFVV
Target sequence (Q04637 whole entry, looked up, the tested form may be a part): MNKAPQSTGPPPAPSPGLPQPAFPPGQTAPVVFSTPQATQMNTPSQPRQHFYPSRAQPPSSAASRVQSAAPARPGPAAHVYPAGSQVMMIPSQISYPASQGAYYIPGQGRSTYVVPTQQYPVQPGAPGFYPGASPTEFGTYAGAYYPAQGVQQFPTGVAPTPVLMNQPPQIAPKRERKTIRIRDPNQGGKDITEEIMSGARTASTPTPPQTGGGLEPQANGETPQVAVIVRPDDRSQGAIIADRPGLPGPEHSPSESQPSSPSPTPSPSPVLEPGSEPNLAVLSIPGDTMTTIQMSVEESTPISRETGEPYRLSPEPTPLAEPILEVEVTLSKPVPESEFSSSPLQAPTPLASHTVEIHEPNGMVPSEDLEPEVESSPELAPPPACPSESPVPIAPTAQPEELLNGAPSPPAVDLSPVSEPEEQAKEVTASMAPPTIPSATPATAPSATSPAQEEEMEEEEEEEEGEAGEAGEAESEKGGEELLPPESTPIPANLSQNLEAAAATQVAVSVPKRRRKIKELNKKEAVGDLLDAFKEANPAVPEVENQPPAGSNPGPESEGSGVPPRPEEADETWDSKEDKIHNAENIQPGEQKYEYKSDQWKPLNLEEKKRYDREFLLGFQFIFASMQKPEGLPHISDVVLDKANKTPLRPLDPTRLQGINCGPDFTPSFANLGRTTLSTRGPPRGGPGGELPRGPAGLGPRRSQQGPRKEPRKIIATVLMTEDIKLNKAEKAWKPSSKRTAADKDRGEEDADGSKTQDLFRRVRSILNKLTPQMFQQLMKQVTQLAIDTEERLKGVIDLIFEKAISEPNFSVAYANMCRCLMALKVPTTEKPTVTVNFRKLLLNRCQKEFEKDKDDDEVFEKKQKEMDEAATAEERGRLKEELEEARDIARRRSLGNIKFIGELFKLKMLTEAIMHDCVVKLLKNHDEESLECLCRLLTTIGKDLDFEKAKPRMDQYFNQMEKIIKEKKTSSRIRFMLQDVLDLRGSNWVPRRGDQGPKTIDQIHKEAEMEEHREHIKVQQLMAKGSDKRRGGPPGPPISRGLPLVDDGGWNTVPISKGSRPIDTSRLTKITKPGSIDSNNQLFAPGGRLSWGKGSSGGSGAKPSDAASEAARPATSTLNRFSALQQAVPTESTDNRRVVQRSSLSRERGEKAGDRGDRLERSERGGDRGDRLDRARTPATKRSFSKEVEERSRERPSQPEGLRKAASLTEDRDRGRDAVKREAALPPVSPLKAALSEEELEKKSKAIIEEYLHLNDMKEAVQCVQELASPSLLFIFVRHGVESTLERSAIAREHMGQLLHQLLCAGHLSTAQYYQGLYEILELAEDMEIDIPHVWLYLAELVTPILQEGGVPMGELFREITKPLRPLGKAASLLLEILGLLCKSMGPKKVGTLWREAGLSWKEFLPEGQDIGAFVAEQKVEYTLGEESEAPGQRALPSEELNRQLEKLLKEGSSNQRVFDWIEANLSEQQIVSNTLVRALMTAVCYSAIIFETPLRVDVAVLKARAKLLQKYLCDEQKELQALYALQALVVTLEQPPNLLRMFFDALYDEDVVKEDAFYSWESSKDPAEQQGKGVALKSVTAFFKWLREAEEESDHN
Tb MetRS inh = T. brucei MetRS inhibitors, primary screen, biochemical, luminescence; methionyl-tRNA synthetase (Trypanosoma brucei brucei); purified T. brucei MetRS, ATP depletion, Kinase-Glo luminescence; inhibition, % at 11.9 µM; 0.4% of 360,000 active; AID 624268, 2012;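 active = inhibition above a per-plate cutoff of the control wells' mean inhibition plus 3 SD, cut at about 5.5% in these data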;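 note: 0% = DMSO wells median and 100% = median of wells with control inhibitor compound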
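assay system = parasite MetRS enzyme | timing = 15 min preincubation, 2 h reaction, all 25 °C | evaluation = percent inhibition relative to median high and low control wells | medium = HEPES buffer containing pyrophosphatase, BSA, spermine, DTT | compound = single dose, 11.9 µM final nominal, 0.9% final DMSO | detection = Kinase-Glo luminescence, ATP depletion format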
* = called active by the depositor; ? = inconclusive; nt = not tested or not shown; [ ] = another dose, or the depositor's remark.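 Rule for the calls, unless noted: active = inhibition above about 30% (limit read from the data); inactive = the rest.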

SMILES	UBC9 SUMO inh	p97 inhibitor	p47phox inh	14-3-3 Bad PPI	eIF4E-4G inh	Tb MetRS inh
O=c1oc2ccccc2cc1-c1nc(-c2cccs2)cs1	22.9	0.4	51.8*	-5.7	-4.9	0.5
CCOc1ccc(-n2c(SCC(=O)Nc3ccc(CC)cc3)nc3n[nH]c(C)c3c2=N)cc1	55.7*	-3.8	17.2	24.6	7.1	0.2
COCCNCc1cc(C)n(-c2cc(S(=O)(=O)N3CCOCC3)ccc2N2CCCC2)c1C	nt	nt	nt	nt	nt	0.4
COc1ccc(OC)c(NC(=O)CS(=O)(=O)Cc2ccccc2)c1	0.8	nt	nt	nt	nt	-0.1
CCc1nnc(NS(=O)(=O)c2ccc(NC(=S)NC(=O)c3ccccc3)cc2)s1	3.8	0.4	-6.4	-2.2	3.3	-0.8
COc1ccc(Oc2nc(SC)nc3ccsc23)cc1	-7.1	-2.6	40.6*	-5.8	1.1	0.5
O=C(CN1CCN(c2ccc(F)cc2)CC1)c1ccc(O)cc1O	-1.9	nt	nt	nt	nt	-0.6
Cc1ccc(-c2nnc(-n3ncc(C#N)c3N)c3ccccc23)cc1C	-2.0	5.8	42.0*	1.6	1.8	-0.5
Cc1cccc(C)c1NC(=O)C(c1ccncc1)N1CCN(CCN(C)C)CC1 (centres undefined)	nt	nt	nt	nt	nt	-0.8
COc1cc(CNn2cn[nH]c2=S)cc(Br)c1OCc1ccccc1F	2.6	-0.4	-5.4	-5.8	-1.7	-0.8
O=C(CCn1c(SCC(=O)NCc2ccco2)nc2ccccc2c1=O)NCCc1ccccc1	37.4	1.6	-24.5	0.0	7.0	-0.3
Cc1n[nH]c(=S)n(NC(=O)CC(=O)Nn2c(=S)[nH]nc(C)c2=O)c1=O	-88.4	0.9	-2.5	-20.2	-7.6	0.8
NC1=NC[C@H](Cc2ccc(O)cc2)N1CCc1cccc2ccccc12	9.0	nt	62.6*	3.6	3.5	0.6
CCC(C)NC(=O)CSc1nnc(-c2ccc(Cl)cc2)n1N (centres undefined)	8.0	10.9	53.0*	-2.5	0.9	-0.2
CCOC(=O)c1ccc(NC(=O)COc2ccc(S(=O)(=O)NC(C)C)cc2)cc1	30.0	0.2	-8.0	72.1*	-4.6	-0.3
CCOC1=C2CN(S(=O)(=O)c3ccc(C)cc3)[C@@H](c3ccc(CC)cc3)C[C@H]2[C@H]2C(=O)N(c3ccccc3)C(=O)[C@H]2C1	nt	nt	nt	nt	nt	0.3
COc1cc(CCC(=O)Nc2ccc(Cl)c(C(F)(F)F)c2)cc(OC)c1OC	-12.6	2.4	-5.9	75.4*[fluorescence artefact?]	1.6	0.2
COc1ccccc1-n1c(O)c(C=NCc2ccccn2)c2ccccc2c1=O	3.0	14.5*	-6.9	-10.1	-0.1	0.3
N#CCCn1c(SCC(=O)c2c[nH]c3ccccc23)nc2ccccc21	-3.1	6.7	-15.1	-11.3	2.2	5.8*
Cn1cnnc1Sc1ccc(C(=O)OCC(=O)Nc2ccccc2)cc1[N+](=O)[O-]	12.1	-6.6	12.5	-4.1	-14.0	-0.3
CC(=O)OCCn1c2nc(=O)[nH]c(=O)c-2nc2cc(C)c(C)cc21	59.9*	-6.6	-29.9	64.0	8.1	-0.4
CCOC(=O)[C@]12CCC=C1N(Cc1ccccc1)C(=O)[C@H](CC(=O)NCc1ccc(OC)c(OC)c1)C2	nt	nt	nt	nt	nt	-0.6
Cc1cccc(C)c1NC(=O)C1(C)CN(S(C)(=O)=O)CC(=O)N1CCc1ccccc1F (centres undefined)	nt	nt	nt	nt	nt	-0.8
Cc1ccc(-n2c(CSc3nc(C)cc(C)n3)nnc2SCC(=O)Nc2nccs2)cc1	30.6	-0.6	36.3*	-3.3	0.1	-0.3
COC(=O)Sc1nnc(-c2ccc(Br)cc2)o1	-8.3	1.9	-17.6	66.7	70.5*	nt
O=C(Cc1csc(N2CCOCC2)n1)N/N=C/c1ccc(O)c(O)c1O	93.4*	6.6	2.1	28.8	10.2	0.1
O=S(=O)(c1ccccc1)c1nc(-c2ccco2)oc1N1CCOCC1	0.3	3.0	17.0	-5.5	-0.3	-1.3
